Measured values reported in publication PMC5599994 (Clinical Pharmacology in Drug Development, 2017).
Where “and” joins values, the source holds several entries; their conditions need not be identical. Equal entries are not always repeated.

Key:
CYP3A4 = test: Clinical drug-drug interaction: ratio; format: in vivo, human; conditions: (midazolam + tenapanor)/midazolam; tenapanor 15 mg twice daily; healthy volunteers
[1] = format: in vivo, human; conditions: plasma; midazolam 7.5 mg oral single dose alone, day 1
CYP2B6 mRNA = test: CYP mRNA induction in HepaRG cell cultures; format: in vitro ADME, human; conditions: 24 hours; for maximal increase in CYP2B6 mRNA levels relative to vehicle control: positive controls
Safety and tolerability = format: in vivo, human
CYP2C9 = CYP2C9 (Homo sapiens, UniProt P11712); test: Reversible CYP inhibition in human liver microsomes, diclofenac marker; format: in vitro ADME
Summary of the method: (§1)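 A cocktail at or below KM was incubated 5 min at 37°C with NADPH in 150-donor pooled human liver microsomes: phenacetin 30 μM (CYP1A2), diclofenac 10 μM (CYP2C9), (S)-mephenytoin 35 μM (CYP2C19), bufuralol 5 μM (CYP2D6), midazolam 3 μM (CYP3A4/5). Test compound was run at 0.1–30 μM (six levels), in triplicate. TCA quench, then LC-MS/MS (MRM) of metabolites. IC50 was fitted from % of DMSO-control activity versus log concentration; inhibition only at top concentration was reported as >30 μM.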

CYP3A4 mRNA = conditions: HepaRG, 24 hours
CYP2C19 = CYP2C19 (Homo sapiens, UniProt P33261); test: Reversible CYP inhibition in human liver microsomes; format: in vitro ADME
Summary of the method: as §1

CYP1A2 mRNA = test: CYP mRNA induction in HepaRG cell cultures; format: in vitro ADME, human; conditions: 24 hours
CYP2D6 = CYP2D6 (Homo sapiens, UniProt P10635); test: Reversible CYP inhibition in human liver microsomes, bufuralol marker; format: in vitro ADME
Summary of the method: as §1

[2] = patients with CKD stage 5D on dialysis; in 387 of 390 serum samples; cited from earlier work
CYP2C8 = target: T1, CYP2C8 (Homo sapiens, UniProt P10632); test: Reversible CYP inhibition in human liver microsomes, amodiaquine marker; format: in vitro ADME
T1 sequence (P10632 1-490): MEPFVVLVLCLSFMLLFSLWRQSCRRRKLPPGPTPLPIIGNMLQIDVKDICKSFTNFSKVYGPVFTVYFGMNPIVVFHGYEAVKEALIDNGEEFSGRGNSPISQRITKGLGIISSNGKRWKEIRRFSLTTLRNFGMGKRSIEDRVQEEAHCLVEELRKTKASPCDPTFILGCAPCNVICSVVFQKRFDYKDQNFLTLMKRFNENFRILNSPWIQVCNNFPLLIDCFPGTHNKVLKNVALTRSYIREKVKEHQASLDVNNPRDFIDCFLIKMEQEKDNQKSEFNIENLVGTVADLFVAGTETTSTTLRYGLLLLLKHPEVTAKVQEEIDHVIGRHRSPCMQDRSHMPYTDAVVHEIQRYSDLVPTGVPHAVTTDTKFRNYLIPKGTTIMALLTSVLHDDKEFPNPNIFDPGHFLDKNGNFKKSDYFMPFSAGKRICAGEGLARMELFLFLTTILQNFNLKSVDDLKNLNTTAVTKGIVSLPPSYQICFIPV
Summary of the method: (§2)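 Pooled human liver microsomes (150 donors) with NADPH, 10 min at 37°C, using a substrate cocktail at or below KM: bupropion 80 μM (CYP2B6), amodiaquine 2 μM (CYP2C8), nifedipine 25 μM. Test compound was run at six levels, 0.1–30 μM, in triplicate. TCA quench, then metabolite by LC-MS/MS (MRM). IC50 came from a fit of % DMSO-control activity against log concentration; inhibition only at 30 μM was reported as >30 μM.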

CYP2B6 = target: T2, CYP2B6 (Homo sapiens, UniProt P20813); test: Reversible CYP inhibition in human liver microsomes, bupropion marker; format: in vitro ADME
T2 sequence (P20813 1-491): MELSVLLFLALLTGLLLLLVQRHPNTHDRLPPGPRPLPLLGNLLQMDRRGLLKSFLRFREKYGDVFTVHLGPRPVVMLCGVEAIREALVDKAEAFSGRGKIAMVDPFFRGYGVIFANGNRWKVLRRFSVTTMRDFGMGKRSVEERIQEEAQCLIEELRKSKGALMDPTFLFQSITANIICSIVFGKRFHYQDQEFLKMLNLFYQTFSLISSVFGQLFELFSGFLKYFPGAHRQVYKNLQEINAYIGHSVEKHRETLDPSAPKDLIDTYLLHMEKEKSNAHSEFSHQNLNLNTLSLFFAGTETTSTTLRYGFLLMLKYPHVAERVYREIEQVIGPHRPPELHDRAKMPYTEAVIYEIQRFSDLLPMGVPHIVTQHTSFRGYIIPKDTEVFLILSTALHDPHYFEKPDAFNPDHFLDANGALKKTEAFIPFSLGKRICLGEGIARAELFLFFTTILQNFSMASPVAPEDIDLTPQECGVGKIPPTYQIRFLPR
Summary of the method: as §2

CYP3A4/5 = format: in vitro ADME; conditions: human, human liver microsomes, probe midazolam 3 μM (1-OH-midazolam formation)
Summary of the method: as §1

HepaRG cells = test: Cytotoxicity in the HepaRG induction experiments; format: cell-based, human
CYP1A2 = target: T3, CYP1A2 (Homo sapiens, UniProt P05177); test: Reversible CYP inhibition in human liver microsomes, phenacetin marker; format: in vitro ADME; conditions: probe phenacetin 30 μM (paracetamol formation)
T3 sequence (P05177 1-516): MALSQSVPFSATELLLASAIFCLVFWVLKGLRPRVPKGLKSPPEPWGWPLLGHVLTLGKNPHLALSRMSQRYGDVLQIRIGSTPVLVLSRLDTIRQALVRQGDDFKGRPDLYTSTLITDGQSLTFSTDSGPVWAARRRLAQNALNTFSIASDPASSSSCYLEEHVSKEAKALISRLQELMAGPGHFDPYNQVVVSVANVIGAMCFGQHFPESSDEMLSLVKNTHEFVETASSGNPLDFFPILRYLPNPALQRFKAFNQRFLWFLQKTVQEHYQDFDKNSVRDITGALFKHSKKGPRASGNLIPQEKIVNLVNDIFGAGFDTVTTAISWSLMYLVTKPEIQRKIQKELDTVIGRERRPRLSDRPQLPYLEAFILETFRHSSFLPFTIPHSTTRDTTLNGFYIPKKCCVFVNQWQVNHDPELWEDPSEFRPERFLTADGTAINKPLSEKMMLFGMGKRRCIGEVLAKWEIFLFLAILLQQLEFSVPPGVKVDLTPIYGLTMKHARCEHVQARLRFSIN
Summary of the method: as §1

[3] = concentrations of up to 20 μM, all experiments
[4] = tenapanor 15 mg twice daily alone

Chain of CYP2C19 (P33261 whole entry): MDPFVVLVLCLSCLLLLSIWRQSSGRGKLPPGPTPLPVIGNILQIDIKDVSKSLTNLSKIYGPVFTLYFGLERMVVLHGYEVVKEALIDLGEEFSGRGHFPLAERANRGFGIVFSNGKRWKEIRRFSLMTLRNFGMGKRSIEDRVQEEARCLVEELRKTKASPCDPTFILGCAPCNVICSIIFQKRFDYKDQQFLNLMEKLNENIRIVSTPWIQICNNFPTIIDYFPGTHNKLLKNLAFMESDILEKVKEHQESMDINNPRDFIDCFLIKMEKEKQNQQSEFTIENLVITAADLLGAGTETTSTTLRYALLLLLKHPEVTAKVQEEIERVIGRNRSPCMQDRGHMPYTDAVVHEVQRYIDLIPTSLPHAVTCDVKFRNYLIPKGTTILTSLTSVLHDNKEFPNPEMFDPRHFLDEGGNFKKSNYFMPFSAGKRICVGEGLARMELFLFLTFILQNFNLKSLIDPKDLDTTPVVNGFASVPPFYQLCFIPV
Chain of CYP2C9 (P11712 whole entry): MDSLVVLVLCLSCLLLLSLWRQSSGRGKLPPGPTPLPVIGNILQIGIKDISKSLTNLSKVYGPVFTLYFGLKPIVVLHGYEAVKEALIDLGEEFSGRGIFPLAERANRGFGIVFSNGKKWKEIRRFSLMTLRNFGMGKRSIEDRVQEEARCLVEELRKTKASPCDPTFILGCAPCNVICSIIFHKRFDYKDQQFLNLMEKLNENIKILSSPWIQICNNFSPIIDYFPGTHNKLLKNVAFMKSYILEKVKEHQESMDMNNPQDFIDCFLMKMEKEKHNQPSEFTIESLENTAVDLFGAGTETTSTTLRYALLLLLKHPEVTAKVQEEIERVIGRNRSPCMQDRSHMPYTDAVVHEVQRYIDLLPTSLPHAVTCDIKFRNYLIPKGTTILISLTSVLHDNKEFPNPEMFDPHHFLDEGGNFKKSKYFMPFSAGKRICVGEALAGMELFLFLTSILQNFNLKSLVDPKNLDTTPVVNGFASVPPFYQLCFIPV
Chain of CYP2D6 (P10635 whole entry): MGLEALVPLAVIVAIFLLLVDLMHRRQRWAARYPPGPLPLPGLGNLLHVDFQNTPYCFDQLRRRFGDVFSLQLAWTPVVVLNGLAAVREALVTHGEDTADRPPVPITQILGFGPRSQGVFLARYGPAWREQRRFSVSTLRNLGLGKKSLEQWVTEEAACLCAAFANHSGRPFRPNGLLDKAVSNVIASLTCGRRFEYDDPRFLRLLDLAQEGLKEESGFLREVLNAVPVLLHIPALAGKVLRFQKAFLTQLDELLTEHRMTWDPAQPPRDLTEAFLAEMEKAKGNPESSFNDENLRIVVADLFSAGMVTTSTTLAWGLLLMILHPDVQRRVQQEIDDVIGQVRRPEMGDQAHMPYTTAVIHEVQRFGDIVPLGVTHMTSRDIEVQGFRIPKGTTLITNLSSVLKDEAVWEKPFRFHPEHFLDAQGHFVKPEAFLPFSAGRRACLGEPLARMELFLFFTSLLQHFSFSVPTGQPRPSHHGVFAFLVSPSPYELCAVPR

Compound: OCc1ncc2n1-c1ccc(Cl)cc1C(c1ccccc1F)=NC2 [1‐OH‐midazolam]
- AUC0-t ratio (90%CI), geometric least-squares means (CYP3A4): 110 (104‐116) %
- AUC ratio (90%CI), geometric least-squares means (CYP3A4): 110 (103‐116) %
- Cmax ratio (90%CI), geometric least-squares means (CYP3A4): 103 (87.2‐122) %
- AUC0-t, arithmetic mean (SD) [1]: 52.1 (29.7) ng·h/mL
- AUC0-t, geometric mean (GCV%) [1]: 47.2 (43.1) ng·h/mL
- AUC, arithmetic mean (SD) [1]: 54.1 (31.6) ng·h/mL
- AUC, geometric mean (GCV%) [1]: 48.8 (43.6) ng·h/mL
- Cmax, arithmetic mean (SD) [1]: 26.6 (12.0) ng/mL
- Cmax, geometric mean (GCV%) [1]: 24.1 (47.8) ng/mL
- t1/2, arithmetic mean (SD) [1]: 5.14 (2.22) h
- t1/2, geometric mean (GCV%) [1]: 4.64 (50.0) h
- tmax, median (range) [1]: 0.50 (0.25‐0.55) h

Compound: Cc1ncc2n1-c1ccc(Cl)cc1C(c1ccccc1F)=NC2O (centres unmarked) [4‐OH‐midazolam]
- AUC0-t ratio (90%CI), geometric least-squares means (CYP3A4): 106 (99.1‐113) %
- AUC ratio (90%CI), geometric least-squares means (CYP3A4): 105 (98.7‐111) %
- Cmax ratio (90%CI), geometric least-squares means (CYP3A4): 105 (90.5‐122) %
- AUC0-t, arithmetic mean (SD) [1]: 5.65 (1.50) ng·h/mL
- AUC0-t, geometric mean (GCV%) [1]: 5.47 (26.9) ng·h/mL
- AUC, arithmetic mean (SD) [1]: 6.14 (1.56) ng·h/mL
- AUC, geometric mean (GCV%) [1]: 5.96 (25.3) ng·h/mL
- Cmax, arithmetic mean (SD) [1]: 2.11 (0.757) ng/mL
- Cmax, geometric mean (GCV%) [1]: 1.99 (37.6) ng/mL
- t1/2, arithmetic mean (SD) [1]: 2.48 (0.820) h
- t1/2, geometric mean (GCV%) [1]: 2.37 (30.2) h
- tmax, median (range) [1]: 0.50 (0.25‐1.02) h

Compound: Clc1ccc(-c2nc3sccn3c2C=NOCc2ccc(Cl)c(Cl)c2)cc1 [CITCO, 6‐[4‐chlorophenyl]imidazo[2,1‐b][1,3]thiazole‐5‐carbaldehyde O‐[3,4‐dichlorobenzyl]oxime]
- maximal increase in CYP2B6 mRNA levels relative to vehicle control (CYP2B6 mRNA): 13.2 fold

Compound: Cc1ncc2n1-c1ccc(Cl)cc1C(c1ccccc1F)=NC2 [Midazolam, midazolam, reference compound]
- AUC0-t ratio (90%CI), geometric least-squares means (CYP3A4): 106 (100‐113) %
- AUC ratio (90%CI), geometric least-squares means (CYP3A4): 107% and 107 (101‐113) %
- Cmax ratio (90%CI), geometric least-squares means (CYP3A4): 104% and 104 (89.6‐122) %
- tmax, median (range) [1]: 0.50 (0.25‐0.55) h
- somnolence (Safety and tolerability; healthy volunteers): 27/28
- volunteers reporting at least 1 AE (Safety and tolerability; healthy volunteers): 27/28

Compound: CN1Cc2c(Cl)cc(Cl)cc2[C@H](c2cccc(S(=O)(=O)NCCOCCOCCNC(=O)NCCCCNC(=O)NCCOCCOCCNS(=O)(=O)c3cccc([C@@H]4CN(C)Cc5c(Cl)cc(Cl)cc54)c3)c2)C1 [Tenapanor]
- IC50 (CYP2C9): 14.2 ± 3.2 µM
- CYP3A4 mRNA induction as % of the positive control response (CYP3A4 mRNA; 1 of 4 experiments): 16.8%
- induction of CYP3A4 mRNA expression (CYP3A4 mRNA; 1 of 4 experiments): up to 5.85 fold
- influence on CYP3A4 mRNA levels (CYP3A4 mRNA; 3 of 4 experiments): not observed to influence
- IC50 (CYP2C19): > 30 µM
- Tenapanor IC50 (n = 3) (CYP2C19; human liver microsomes, S-mephenytoin 35 μM to 4-OH-mephenytoin): No IC50 could be determined
- induction of CYP1A2 mRNA expression (CYP1A2 mRNA; [3]): did not induce
- IC50 (CYP2D6): 3.26 ± 0.54 µM
- serum tenapanor [2]: below the limit of quantification
- IC50 (CYP2C8): 10.4 ± 3 µM
- induction of CYP2B6 mRNA expression (CYP2B6 mRNA; [3]): did not induce
- volunteers reporting at least 1 AE (Safety and tolerability; healthy volunteers): 9/27
- abdominal pain (Safety and tolerability; [4]): 1 n
- abnormal gastrointestinal sounds (Safety and tolerability; [4]): 2 n
- defecation urgency (Safety and tolerability; [4]): 1 n
- dizziness (Safety and tolerability; [4]): 2 n
- hypertrophy of tongue papillae (Safety and tolerability; [4]): 1 n
- gastrointestinal disorders (Safety and tolerability; tenapanor 15 mg twice daily alone, of the 9 volunteers who reported AEs): 5 volunteers
- IC50 (CYP2B6): 15.4 ± 7.5 µM
- IC50 at 5 min (CYP3A4/5): 0.402 ± 0.032 µM
- cytotoxicity to HepaRG cells (HepaRG cells; 20 μM): not
- cytotoxicity to HepaRG cells (HepaRG cells; 50 μM): cytotoxic
- IC50 at 5 min (CYP1A2): > 30 µM

Compound: COc1ccc2[nH]c([S+]([O-])Cc3ncc(C)c(OC)c3C)nc2c1 (centres unmarked) [omeprazole, reference compound]
- maximal increase in CYP1A2 mRNA levels relative to vehicle control (CYP1A2 mRNA; positive control): 32.0 fold

Compound: CCC1(c2ccccc2)C(=O)NC(=O)NC1=O [phenobarbital]
- maximal increase in CYP2B6 mRNA levels relative to vehicle control (CYP2B6 mRNA): 17.0 fold
